# Results from article PMC6366850 (Chembiochem : a European journal of chemical biology, 2018).
# Read-outs that look alike come from different tables or passages of the source.
# Columns and labels:
# [1] = target: T1, Human Neutrophil Elastase (Homo sapiens, UniProt P08246); test: Human neutrophil elastase inhibition assay; type: biochemical; conditions: for fold less potent than 1, HNE: ratio of IC50 values
# T1 sequence (P08246 30-267): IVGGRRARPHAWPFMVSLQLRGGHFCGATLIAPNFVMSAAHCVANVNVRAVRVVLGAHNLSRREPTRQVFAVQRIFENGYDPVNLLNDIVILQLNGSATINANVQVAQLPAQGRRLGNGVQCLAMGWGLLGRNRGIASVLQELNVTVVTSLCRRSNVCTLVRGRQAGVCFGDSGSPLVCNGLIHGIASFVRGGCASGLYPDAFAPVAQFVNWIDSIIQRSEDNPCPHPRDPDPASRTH
# [2] = target: T2, Bovine Pancreatic Chymotrypsin (Bos taurus, UniProt P00766); test: Chymotrypsin inhibition assay; type: biochemical
# Procedure, shortened: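 Bovine pancreatic α-chymotrypsin in 50 mM Tris-HCl, 100 mM NaCl, 1 mM CaCl₂, pH 7.8. Test compound in DMSO (top 100 μM final, half-log dilutions) was pre-incubated with enzyme for 30 min at room temperature. Substrate was N-succinyl-Gly-Gly-Phe-p-nitroanilide (1.5 mM solution). A405 was read every 30 s for 30 min, with a PMSF positive control. Percent activity came from initial slopes relative to solvent control.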
# [3] = target: Porcine Pancreatic Elastase (Sus scrofa, UniProt P00772); test: Porcine pancreatic elastase inhibition assay; type: biochemical
# Porcine Pancreatic Elastase, sequence (P00772 27-266): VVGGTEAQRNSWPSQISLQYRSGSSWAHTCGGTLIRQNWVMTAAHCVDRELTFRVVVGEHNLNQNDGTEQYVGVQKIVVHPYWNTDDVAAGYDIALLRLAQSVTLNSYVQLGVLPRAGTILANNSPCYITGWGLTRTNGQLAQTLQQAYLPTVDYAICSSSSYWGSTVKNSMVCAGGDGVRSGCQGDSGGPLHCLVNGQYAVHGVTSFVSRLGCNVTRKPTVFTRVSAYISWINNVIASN
# [4] = target: T3, Human neutrophil elastase (HNE) (Homo sapiens, UniProt P08246); test: In vitro cleavage of CD40-IgG chimera; type: biochemical; conditions: qualitative gel assessment; for complete inhibition of CD40ch cleavage up to (concentration): tested 0.001–100 μM, 2 h pre-incubation with HNE
# T3 sequence (P08246 30-267): T1 sequence (P08246 30-267)
# Procedure, shortened: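 Human neutrophil elastase (100 μg/mL stock in 0.1 M Tris-NaCl, pH 7.5) was pre-incubated 2 h at 4 °C with test compound (0.001–100 μM) or DMSO. CD40-IgG chimera (human CD40 residues 21–193 fused to human IgG1 fragment) was then added at an elastase:CD40 molar ratio of 1:10 and incubated 1.5 h at 37 °C. Reactions were stopped by freezing and fragments run on reducing SDS-PAGE (2% mercaptoethanol). Gels were silver-stained and bands judged qualitatively; controls were elastase only and CD40 only.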
# [5] = tested on: CD40 cleavage by HNE in MDA-MB-231 cells; test: Cleavage of CD40 by HNE in MDA-MB-231 cells, Western blot; type: cell-based, human; conditions: 100 nM HNE, 24 h
# Procedure, shortened: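 MDA-MB-231 cells seeded at 150,000/well; after 24 h, medium was replaced with medium containing 100 nM recombinant human neutrophil elastase plus test compound in DMSO or solvent. Lysates were taken after 24 h incubation and protein measured by BCA. 17 μg protein was run on SDS-PAGE, blotted to PVDF and probed with anti-CD40 antibody detecting the N-terminal fragment, with chemiluminescent detection.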
# MDA-MB-231 cells [6] = test: Cell viability assay; type: cell-based, human; conditions: 48 h, MTT
# Procedure, shortened: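 MDA-MB-231 cells seeded at 12,000 cells/well and grown 24 h, then exposed to test compound, HNE or DMSO solvent control. After 48 h, viability was read by MTT per the kit instructions.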
# [7] = tested on: ICAM-1 gene expression in MDA-MB-231 cells; test: ICAM-1 gene expression by RT-qPCR; type: cell-based, human; conditions: 12 h
# Procedure, shortened: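 MDA-MB-231 cells seeded at 500,000/well, grown 24 h, then serum-starved 24 h in DMEM. Medium was replaced with serum-free DMEM containing test compound or solvent, with 100 nM HNE where applied, for 12 h. RNA was isolated, reverse-transcribed with oligo(dT), and ICAM-1 transcripts were quantified by TaqMan qPCR.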
# [8] = tested on: sICAM-1 (ICAM-1 shedding) in MDA-MB-231 cells; test: sICAM-1 levels by ICAM-1 AlphaLisa; type: cell-based, human; conditions: 12 h; for reduction in the levels of sICAM-1: co-treatment with 100 nM HNE
# Procedure, shortened: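 MDA-MB-231 cells were grown overnight, starved 24 h, then placed in serum-free DMEM containing test compound or solvent, with 100 nM HNE where applied. After 12 h, culture medium was collected and soluble ICAM-1 quantified by AlphaLisa.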
# MDA-MB-231 cells [9] = test: HNE-induced morphological changes; type: cell-based, human
# MDA-MB-231 cells [10] = test: Transwell migration assay; type: cell-based, human; conditions: 48 h; for effect on migration of MDA-MB-231 cells: 100 nM HNE
# Procedure, shortened: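 Transwell inserts with 8 μm pore PET membranes. 5000 MDA-MB-231 cells in DMEM/10% FBS were seeded in the insert with test compound in DMSO or solvent, with or without 100 nM recombinant HNE; the lower chamber held complete medium with the same additions. Plates were incubated 48 h at 37 °C, 5% CO₂, and non-migrated cells were swabbed off. Migrated cells were crystal violet-stained and counted microscopically, in triplicate. Comparisons to solvent control used a two-tailed unpaired t test.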
# [11] = target: purified 20S human proteasome (Homo sapiens, UniProt P28074); test: Proteasome activity assay; type: biochemical; conditions: 50 μM, compared to positive control epoxomicin
# Procedure, shortened: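 Purified human 20S proteasome (0.1 μg/well final) was pre-incubated 10 min at room temperature with test compound (50 μM final). Suc-LLVY-AMC substrate (75 μM final) was then added to measure chymotrypsin-like activity, using a commercial kit per the manufacturer's protocol.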
# [12] = target: T2, Bovine Pancreatic Chymotrypsin; conditions: read-out: reported IC50 against bovine chymotrypsin; cited from earlier work
# [13] = read-out: IC50 Human Neutrophil Elastase, mean ± SD, n=3, 15 min pre-incubation
structure (smiles),measurement,setting,value
"CCCC(=O)N[C@@H](C)C(=O)N[C@@H](C(=O)N[C@@H]1C(=O)N[C@@H](CC(C)C)C(=O)N[C@H]2CC[C@@H](O)N(C2=O)[C@@H](Cc2ccccc2)C(=O)N(C)[C@@H](Cc2ccc(O)cc2)C(=O)N[C@@H](C(C)C)C(=O)O[C@H]1C)[C@@H](C)OC(=O)[C@H](C)NC(=O)CCC [Loggerpeptin B (2), loggerpeptin B]","fold less potent than 1, HNE",[1],3 fold
same,IC50,[1]; [13],890 ± 90 nM
"C/C=C1\NC(=O)[C@@H](NC(=O)[C@@H](NC(=O)[C@H](C)NC(=O)CCC)[C@@H](C)O)[C@@H](C)OC(=O)[C@H](C(C)C)NC(=O)[C@H](Cc2ccc(O)cc2)N(C)C(=O)[C@H](Cc2ccccc2)N2C(=O)[C@H](CC[C@H]2O)NC1=O [Molassamide (4), molassamide]",IC50,[2],240 ± 10 nM
same,IC50,[3],50 ± 10 nM
same,IC50,[1],110 ± 10 nM
same,fold more potent than 3 in inhibiting CD40ch cleavage,[4],10 fold
same,complete inhibition of CD40ch cleavage up to (concentration),[4],1 µM
same,inhibition of HNE processing of CD40 in cells,[5]; 50 μM,virtually complete inhibition
same,effect on viability of MDA-MB-231 cells,MDA-MB-231 cells [6],no reduction in cell viability
same,elastase-induced ICAM-1 expression levels,[7]; 100 nM HNE,dose-dependent decrease
same,ICAM-1 expression levels in the absence of HNE,[7]; without HNE,no significant change
same,reduction in the levels of sICAM-1,[8]; 10 μM,35%
same,reduction in the levels of sICAM-1,[8]; 50 μM,65%
same,effect on the levels of sICAM-1 in the absence of HNE,[8]; without HNE,no effects
same,HNE-induced cell rounding prevented up to (concentration),"MDA-MB-231 cells [9]; co-treatment with 100 nM HNE, 3 h",10 µM
same,morphological changes upon treatment with compound only,"MDA-MB-231 cells [9]; without HNE, up to 50 μM",no morphological changes
same,effect on migration of MDA-MB-231 cells,MDA-MB-231 cells [10]; 10 μM,inhibited the migration
same,effect on migration of MDA-MB-231 cells in the absence of HNE,MDA-MB-231 cells [10]; without HNE,did not exhibit any migration inhibitory activity
same,inhibition of chymotrypsin-like activity of proteasomes,[11],did not inhibit
"C/C=C(\NC(=O)[C@H](C)NC(=O)CCC)C(=O)N[C@@H]1C(=O)N[C@@H](CC(C)C)C(=O)N[C@H]2CC[C@@H](O)N(C2=O)[C@@H](Cc2ccccc2)C(=O)N(C)[C@@H](Cc2ccc(O)cc2)C(=O)N[C@@H](C(C)C)C(=O)O[C@@H]1C [Loggerpeptin C (3), loggerpeptin C]","fold less potent than 1 and 2, porcine pancreatic elastase",[3]; ratio of IC50 values,2 fold
same,"fold less potent than 1, HNE",[1],2 fold
same,IC50,[1]; [13],620 ± 380 nM
same,complete inhibition of CD40ch cleavage up to (concentration),[4],10 µM
same,inhibition of HNE processing of CD40 in cells,[5]; 10 μM,lacked significant activity
same,inhibition of HNE processing of CD40 in cells,[5]; 50 μM,marginal activity
same,effect on migration of MDA-MB-231 cells,MDA-MB-231 cells [10]; different concentrations,no effect on migration
"CCCC(=O)N[C@@H](C)C(=O)N[C@H](C(=O)N[C@@H]1C(=O)N[C@@H](CC(C)C)C(=O)N[C@H]2CC[C@@H](O)N(C2=O)[C@@H](Cc2ccccc2)C(=O)N(C)[C@@H](Cc2ccc(O)cc2)C(=O)N[C@@H](C(C)C)C(=O)O[C@@H]1C)[C@H](C)O [Loggerpeptin A (1), loggerpeptin A]",IC50,[1]; [13],290 ± 40 nM
"CC(C)(C)C(=O)Oc1ccc(S(=O)(=O)Nc2ccccc2C(=O)NCC(=O)O)cc1 [Sivelestat, reference compound]",IC50,[3],3550 ± 140 nM
CC(=O)N1CCC[C@H]1C(=O)N[C@H](C(=O)N[C@@H]1C(=O)N[C@@H](CC(C)C)C(=O)N[C@H]2CC[C@@H](O)N(C2=O)[C@@H](Cc2ccccc2)C(=O)N(C)[C@@H](Cc2ccc(O)cc2)C(=O)N[C@@H](C(C)C)C(=O)O[C@@H]1C)[C@@H](C)O [kempopeptin A],IC50,[12],300 nM
